In ChEMBL document CHEMBL1149648, “Norcantharimides, synthesis and anticancer activity: Synthesis of new norcantharidin analogues and their anticancer evaluation” (2007):

Assays:
Assay type in all cases: functional
[1] = system: NCI-H460; assay: Cytotoxicity against human H460 cells at 100 uM after 72 hrs by MTT assay; settings: NCI-H460, 72 h
How it was run: (§1)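 Log-phase cells in DMEM with 10% FBS (37 °C, 5% CO2) were plated in duplicate at 2500–4000 cells/well. Agent was added 24 h later at a fixed final concentration of 100 µM and left for 72 h continuous exposure. Read-out was MTT absorbance at 540 nm, expressed as percent growth inhibition, where 100% means total growth inhibition.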

[2] = system: SW480; assay: Cytotoxicity against human SW480 cells at 100 uM after 72 hrs by MTT assay; settings: SW480, 72 h; how it was run: as §1
[3] = system: HT-29; assay: Cytotoxicity against human HT29 cells at 100 uM after 72 hrs by MTT assay; settings: HT-29, 72 h; how it was run: as §1
[4] = Cytotoxicity against human BE2C cells at 100 uM after 72 hrs by MTT assay; settings: BE(2)-C; how it was run: as §1
[5] = system: A2780; assay: Cytotoxicity against human A2780 cells at 100 uM after 72 hrs by MTT assay; settings: A2780, 72 h; how it was run: as §1
[6] = Cytotoxicity against human SJG2 cells at 100 uM after 72 hrs by MTT assay; settings: SJ-G2, 72 h; how it was run: as §1
[7] = system: MCF7; assay: Cytotoxicity against human MCF7 cells at 100 uM after 72 hrs by MTT assay; settings: MCF7, 72 h; how it was run: as §1
[8] = system: DU-145; assay: Cytotoxicity against human DU145 cells at 100 uM after 72 hrs by MTT assay; settings: DU-145, 72 h; how it was run: as §1
[9] = system: A-431; assay: Cytotoxicity against human A431 cells at 100 uM after 72 hrs by MTT assay; settings: A-431, 72 h; how it was run: as §1
[10] = system: MCF7; assay: Cytotoxicity against human MCF7 cells after 72 hrs by MTT assay; settings: MCF7, 72 h
How it was run: (§2)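 Cells were grown in DMEM with 10% FBS, bicarbonate, penicillin/streptomycin and 4 mM glutamine at 37 °C under 5% CO2. Log-phase cells were plated in duplicate at 2500–4000 cells/well. After 24 h, medium with or without agent was added (stocks in DMSO or water). Growth inhibition was read by MTT at 540 nm after 72 h continuous exposure. Values are means (SEM) of 3–6 experiments.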

[11] = system: SW480; assay: Cytotoxicity against human SW480 cells after 72 hrs by MTT assay; settings: SW480, 72 h; how it was run: as §2
[12] = system: A-431; assay: Cytotoxicity against human A431 cells after 72 hrs by MTT assay; settings: A-431, 72 h; how it was run: as §2
[13] = system: NCI-H460; assay: Cytotoxicity against human H460 cells after 72 hrs by MTT assay; settings: NCI-H460, 72 h; how it was run: as §2
[14] = system: A2780; assay: Cytotoxicity against human A2780 cells after 72 hrs by MTT assay; settings: A2780, 72 h; how it was run: as §2
[15] = Cytotoxicity against human SJG2 cells after 72 hrs by MTT assay; settings: SJ-G2, 72 h; how it was run: as §2
[16] = system: HT-29; assay: Cytotoxicity against human HT29 cells after 72 hrs by MTT assay; settings: HT-29, 72 h; how it was run: as §2
[17] = system: DU-145; assay: Cytotoxicity against human DU145 cells after 72 hrs by MTT assay; settings: DU-145, 72 h; how it was run: as §2
[18] = Cytotoxicity against human BE2C cells after 72 hrs by MTT assay; settings: BE(2)-C
How it was run: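 Cells cultured in DMEM with 10% FBS, bicarbonate, penicillin, streptomycin and 4 mM glutamine at 37 °C, 5% CO2. Log-phase cells plated in duplicate at 2500–4000/well; test agent (DMSO stock) added 24 h later. After 72 h continuous exposure, MTT read at 540 nm; means of 3–6 experiments.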

Structure (SMILES) | inhibition at 100 µM [1] | inhibition at 100 µM [2] | inhibition at 100 µM [3] | inhibition at 100 µM [4] | inhibition at 100 µM [5] | inhibition at 100 µM [6] | inhibition at 100 µM [7] | inhibition at 100 µM [8] | inhibition at 100 µM [9] | GI50 [10] | GI50 [11] | GI50 [12] | GI50 [13] | GI50 [14] | GI50 [15] | GI50 [16] | GI50 [17] | GI50 [18]
CCCCCCCCN1C(=O)[C@@H]2[C@H](C1=O)[C@@H]1CC[C@H]2O1 | < 10% | 65% | 70% | 68% | 50% | 54% | 88% | 44% | 61% |  |  |  |  |  |  |  |  | 
CCCCCCCCCCCCN1C(=O)[C@@H]2[C@H](C1=O)[C@@H]1CC[C@H]2O1 | 53% | 55% | 25% | 40% | 40% | 58% | 52% | 66% | 35% |  |  |  |  |  |  |  |  | 
CCCN1C(=O)[C@@H]2[C@H](C1=O)[C@@H]1CC[C@H]2O1 | < 10% | 45% | 16% | < 10% | < 10% | < 10% | < 10% | < 10% | < 10% |  |  |  |  |  |  |  |  | 
CCC(C)N1C(=O)[C@@H]2[C@H](C1=O)[C@@H]1CC[C@H]2O1 (stereo partly drawn) | < 10% | < 10% | < 10% | < 10% | < 10% | < 10% | < 10% | < 10% | < 10% |  |  |  |  |  |  |  |  | 
CCCCCCN1C(=O)[C@@H]2[C@H](C1=O)[C@@H]1CC[C@H]2O1 | < 10% | < 10% | < 10% | < 10% | < 10% | < 10% | < 10% | < 10% | < 10% |  |  |  |  |  |  |  |  | 
C=CCCN1C(=O)[C@@H]2[C@H](C1=O)[C@@H]1CC[C@H]2O1 | < 10% | < 10% | < 10% | < 10% | < 10% | < 10% | < 10% | < 10% | < 10% |  |  |  |  |  |  |  |  | 
O=C1[C@@H]2[C@H](C(=O)N1CC(O)CO)[C@@H]1CC[C@H]2O1 (stereo partly drawn) | 32% | 69% | 39% | 73% | > 100% | 27% | > 100% | 67% | 60% | 46 µM | 62 µM | > 100 µM | > 100 µM | 59 µM | > 100 µM | > 100 µM | > 100 µM | 
COC(CO)CN1C(=O)[C@@H]2[C@H](C1=O)[C@@H]1CC[C@H]2O1 (stereo partly drawn) | < 10% | < 10% | 12% | < 10% | < 10% | < 10% | 33% | < 10% | < 10% |  |  |  |  |  |  |  |  | 
O=C1[C@@H]2[C@H](C(=O)N1CCO)[C@@H]1CC[C@H]2O1 | 16% | 18% | 31% | < 10% | 15% | < 10% | 45% | < 10% | < 10% |  |  |  |  |  |  |  |  | 
CCCCN1C(=O)[C@@H]2[C@H](C1=O)[C@@H]1CC[C@H]2O1 | < 10% | < 10% | < 10% | < 10% | < 10% | < 10% | < 10% | < 10% | < 10% |  |  |  |  |  |  |  |  | 
CCCCCCCCCCN1C(=O)[C@@H]2[C@H](C1=O)[C@@H]1CC[C@H]2O1 | > 100% | 59% | 20% | 39% | 44% | 72% | 44% | 83% | 52% |  |  |  |  |  |  |  |  | 
O=C1[C@@H]2[C@H](C(=O)N1C1CCCCC1)[C@@H]1CC[C@H]2O1 | < 10% | < 10% | < 10% | < 10% | < 10% | < 10% | < 10% | < 10% | < 10% |  |  |  |  |  |  |  |  | 
O=C1[C@@H]2[C@H](C(=O)N1CC1CO1)[C@@H]1CC[C@H]2O1 (stereo partly drawn) | 17% | 30% | 25% | 20% | 40% | 25% | 10% | 22% | 40% |  |  |  |  |  |  |  |  | 
C=CCN1C(=O)[C@@H]2[C@H](C1=O)[C@@H]1CC[C@H]2O1 | 20% | 50% | 19% | 62% | 67% | 2% | 96% | 15% | 32% | 80 µM |  |  |  |  |  |  |  | 
CCCCCCCCCCCCCCCCCCN1C(=O)[C@@H]2[C@H](C1=O)[C@@H]1CC[C@H]2O1 | < 10% | < 10% | < 10% | < 10% | < 10% | < 10% | < 10% | < 10% | < 10% |  |  |  |  |  |  |  |  | 
C[C@@]12C(=O)OC(=O)[C@]1(C)[C@H]1CC[C@@H]2O1 [CANTHARIDIN] |  |  |  |  |  |  |  |  |  | 7.5 µM | 4.5 µM | 2.9 µM | 3.3 µM | 4.4 µM | 1.7 µM | 3.2 µM | 2.1 µM | 3.7 µM
